Calls of active or inactive are those of the source. No cut-off for these calls is given here.
Experiments:
[1] = biological target: T1, Oxysterols receptor LXR-alpha (Homo sapiens, UniProt Q13133); assay: Binding affinity to LXRalpha (unknown origin) by radioligand displacement assay
T1 sequence (Q13133 whole entry): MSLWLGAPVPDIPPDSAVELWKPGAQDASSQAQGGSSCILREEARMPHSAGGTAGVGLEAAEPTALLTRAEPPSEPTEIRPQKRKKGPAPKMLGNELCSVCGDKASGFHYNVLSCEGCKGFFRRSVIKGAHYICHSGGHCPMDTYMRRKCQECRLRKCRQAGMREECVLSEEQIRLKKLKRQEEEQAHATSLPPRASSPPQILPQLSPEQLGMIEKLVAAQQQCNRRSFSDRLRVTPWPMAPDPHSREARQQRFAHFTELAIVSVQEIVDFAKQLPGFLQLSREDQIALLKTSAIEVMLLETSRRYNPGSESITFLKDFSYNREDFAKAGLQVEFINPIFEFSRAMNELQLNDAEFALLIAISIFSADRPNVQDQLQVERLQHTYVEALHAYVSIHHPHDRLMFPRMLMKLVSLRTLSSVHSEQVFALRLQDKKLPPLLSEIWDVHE

[2] = biological target: T2, Nuclear receptor subfamily 1 group D member 1 (Homo sapiens, UniProt P20393); assay: Agonist activity at biotinylated REV-ERBalpha (unknown origin) assessed as increase in biotinylated NCOR peptide recruitment after 1 hr by FRET assay
T2 sequence (P20393 whole entry): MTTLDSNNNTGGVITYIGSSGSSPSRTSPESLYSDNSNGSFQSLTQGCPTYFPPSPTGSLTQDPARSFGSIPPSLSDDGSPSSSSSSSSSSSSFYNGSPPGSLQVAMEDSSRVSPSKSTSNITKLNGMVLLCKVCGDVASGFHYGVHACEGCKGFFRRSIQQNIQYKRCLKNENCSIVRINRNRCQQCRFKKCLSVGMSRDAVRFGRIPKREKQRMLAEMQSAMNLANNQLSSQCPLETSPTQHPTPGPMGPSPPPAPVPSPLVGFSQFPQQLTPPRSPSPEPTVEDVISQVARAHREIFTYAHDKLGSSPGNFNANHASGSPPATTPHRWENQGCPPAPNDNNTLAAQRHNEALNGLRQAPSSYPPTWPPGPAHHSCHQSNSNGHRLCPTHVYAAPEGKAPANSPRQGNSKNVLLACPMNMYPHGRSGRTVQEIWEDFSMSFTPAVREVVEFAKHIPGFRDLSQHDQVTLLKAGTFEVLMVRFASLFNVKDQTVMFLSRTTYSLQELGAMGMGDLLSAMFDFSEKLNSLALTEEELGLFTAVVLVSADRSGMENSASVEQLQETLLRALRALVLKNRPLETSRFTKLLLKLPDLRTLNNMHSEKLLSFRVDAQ
How it was run: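 TR-FRET: 20 nM biotinylated REV-ERBα pre-complexed with 10 nM APC-streptavidin, excess biotin added, then mixed with 20 nM biotinylated NCOR1 on 10 nM Eu-streptavidin. MOPS pH 7.5 buffer with NaF, CHAPS, BSA and 10 mM DTT. Added to compound (serial DMSO dilutions of 10 mM stocks), 1 h at RT, Eu/APC read. Data normalized to basal and minimal HTRF, fitted to a 4-parameter logistic.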

Homo sapiens = organism: Homo sapiens; assay: Selectivity ratio of IC50 for LXRalpha (unknown origin) to EC50 for biotinylated REV-ERBalpha (unknown origin)
[3] = biological target: T3, Nuclear receptor subfamily 1 group D member 1 (Homo sapiens) (UniProt P20393); assay: Agonist activity at REV-ERBalpha in human THP1 cells assessed as downregulation of LPS-stimulated IL-6 mRNA expression at 1 uM after 6 hrs by RT-qPCR analysis; format: cell-based; conditions: THP-1
T3 sequence (whole entry): T2 sequence (P20393 whole entry)
How it was run: (§1)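 THP-1 cells (RPMI1640 + 10% FBS, kept at 3×10^5–8×10^5 cells/mL) stimulated with LPS 10 mcg/mL with DMSO or compound at 1 μM, in triplicate. After six hours the cells were lysed and transcripts quantified by RT-qPCR against TATA box binding protein as housekeeping gene. Groups compared by one-way ANOVA with post-hoc Dunnett's.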

[4] = biological target: T4, Oxysterols receptor LXR-alpha (Homo sapiens) (UniProt Q13133); assay: Agonist activity at LXRalpha in human THP1 cells assessed as effect on LPS-stimulated ABCA1 mRNA expression at 1 uM after 6 hrs by RT-qPCR analysis; format: cell-based; conditions: THP-1; how it was run: as §1
T4 sequence (whole entry): T1 sequence (Q13133 whole entry)

THP-1 = assay: Cytotoxicity against human THP1 cells assessed as cell viability measured ATP level at 10 uM after 6 hrs by celltiter-glo assay; format: cell-based; conditions: thp-1, 6 h
How it was run: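 THP-1 cells incubated six hours with compound. CellTiter-Glo added for 15 min, then luminescence read.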

[5] = biological target: T3, Nuclear receptor subfamily 1 group D member 1 (Homo sapiens); assay: Agonist activity at REV-ERBalpha in human U2OS cells assessed as suppression of BMAL1 expression at 20 uM after 40 hrs by luciferase reporter gene assay relative to DMSO-treated control; format: cell-based
How it was run: (§2)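 U2OS cells stably carrying a mouse Bmal1-promoter luciferase reporter (hygromycin-selected clone) seeded at confluence in 384-well format. Rhythms synchronized by media change and checked over 48 h. Compound added, then bioluminescence recorded in real time every 20 min for 72 h in a temperature-controlled luminometer. Cells then washed and recovery oscillations in full growth medium monitored as a toxicity counter-screen.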

[6] = biological target: T3, Nuclear receptor subfamily 1 group D member 1 (Homo sapiens); assay: Agonist activity at REV-ERBalpha in human U2OS cells assessed as delay of peak of second cycle at 20 uM by luciferase reporter gene assay relative to DMSO-treated control; format: cell-based; how it was run: as §2
[7] = biological target: T4, Oxysterols receptor LXR-alpha (Homo sapiens); assay: Agonist activity at LXRalpha in human THP1 cells assessed as upregulation of LPS-stimulated ABCA1 mRNA expression at 10 uM after 6 hrs by RT-qPCR analysis; format: cell-based; conditions: THP-1
How it was run: (§3)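 THP-1 cells sub-cultured in RPMI1640 with 10% FBS, stimulated with LPS 10 μg/mL in presence of DMSO or compound at 10 μM. Transcript read-out by RT-qPCR, normalized to TATA box binding protein.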

[8] = biological target: T3, Nuclear receptor subfamily 1 group D member 1 (Homo sapiens); assay: Agonist activity at REV-ERBalpha in human THP1 cells assessed as downregulation of LPS-stimulated IL-6 mRNA expression at 10 uM after 6 hrs by RT-qPCR analysis; format: cell-based; conditions: THP-1; how it was run: as §3
[9] = biological target: T3, Nuclear receptor subfamily 1 group D member 1 (Homo sapiens); assay: Agonist activity at biotinylated REV-ERBalpha (unknown origin) assessed as biotinylated PGC1-beta peptide recruitment after 20 mins by Greiner assay
How it was run: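 Biotinylated peptides (final 20 nM) with Eu-W1024 streptavidin (final 20 nM), 20 min RT. Biotinylated REV-ERBα (20 nM) with APC-streptavidin (10 nM), 20 min RT, then 20-fold excess biotin, 15 min RT. Receptor solution added to peptide plates, Eu/APC TR-FRET read. Four wells per peptide averaged, with standard deviation.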

[10] = biological target: T3, Nuclear receptor subfamily 1 group D member 1 (Homo sapiens); assay: Agonist activity at REV-ERBalpha in human U2OS cells assessed as suppression of BMAL1 oscillation measured for 72 hrs by luciferase reporter gene assay; format: cell-based; how it was run: as §2

SMILES | IC50 [1] [µM] | EC50 [2] [µM] | Ratio IC50/EC50 (Homo sapiens) | Activity [3] | Activity [4] | Activity (THP-1) | Activity [5] [%] | TIME [6] [h] | Activity [7] | Activity [8] | Activity [9] | Activity [10]
O=[N+]([O-])c1ccc(CN(Cc2ccccc2)Cc2ccc(Cl)cc2)s1 | > 100 | 0.1 | > 1000 | – | – | – | – | – | – | – | – | –
N#Cc1ccc(CN(Cc2cccnc2)Cc2ccc(F)c(F)c2)s1 | 16 | 0.2 | 79 | Active | inactive | Non-toxic | 37 | 0 | – | – | – | –
CC(C)CCN(Cc1ccc(Cl)cc1)Cc1ccc([N+](=O)[O-])s1 | 16 | 0.16 | 100 | – | – | – | 21 | 0 | – | – | – | –
Clc1ccc(CN(Cc2cccnc2)Cc2cc3ccccc3s2)cc1 | 40 | 0.4 | 100 | – | – | – | 24 | 0 | – | – | – | –
COc1ccc(CN(Cc2cccnc2)Cc2ccc(C#N)s2)cc1 | > 100 | 0.63 | > 160 | – | – | – | – | – | – | – | – | –
Cc1ccc(CN(Cc2cccnc2)Cc2ccc([N+](=O)[O-])s2)cc1 | 40 | 0.16 | 250 | – | – | – | 23 | 0 | – | – | – | –
O=[N+]([O-])c1ccc(CN(Cc2ccc(Cl)cc2)Cc2cccnc2)s1 | 13 | 0.16 | 79 | – | – | – | – | – | – | – | – | –
O=[N+]([O-])c1ccc(CN(Cc2ccc(F)cc2)Cc2cccnc2)s1 | 40 | 0.16 | 250 | Active | inactive | Non-toxic | 14 | 0 | – | – | – | –
COc1cccc(CN(Cc2cccnc2)Cc2ccc([N+](=O)[O-])s2)c1 | 10 | 0.4 | 25 | – | – | – | 42 | 0.5 | – | – | – | –
N#Cc1ccc(CN(Cc2cccnc2)Cc2ccccc2F)s1 | 32 | > 50 | – | – | – | – | 6 | 0 | – | – | – | –
Clc1ccc(CN(Cc2cccnc2)Cc2sccc2-n2cccc2)cc1 | 40 | 0.63 | 63 | – | – | – | 30 | 0 | – | – | – | –
Cc1sc(CN(Cc2ccc(Cl)cc2)Cc2cccnc2)cc1Br | 32 | 0.25 | 130 | – | – | – | 16 | 0 | – | – | – | –
Clc1ccc(CN(Cc2cccnc2)Cc2nccs2)cc1 | 50 | > 50 | – | – | – | – | – | – | – | – | – | –
N#Cc1ccc(CN(Cc2ccc(F)cc2)Cc2cccnc2)s1 | – | 0.2 | – | – | – | – | – | – | – | – | – | –
CC(C)(C)OC(=O)CN(Cc1ccc(Cl)cc1)Cc1ccc([N+](=O)[O-])s1 [GSK-4112] | 5 | 0.5 | 10 | – | – | – | 6 | 0 | Active | Active | Dose-dependent effect | –
O=[N+]([O-])c1ccc(CN(Cc2ccc(Cl)cc2)Cc2ccccc2F)s1 | 20 | 0.063 | 320 | – | – | – | 38 | 0 | – | – | – | –
Cc1cccc(CN(Cc2cccnc2)Cc2ccc([N+](=O)[O-])s2)c1 | 25 | 0.2 | 130 | – | – | – | 41 | 0.8 | – | – | – | –
N#Cc1ccc(CN(Cc2ccc(Cl)cc2)Cc2cccnc2)s1 | 20 | 0.2 | – | Active | inactive | Non-toxic | 23 | 0 | – | – | – | –
Clc1ccc(CN(Cc2cccnc2)Cc2ncc[nH]2)cc1 | > 100 | > 50 | – | – | – | – | – | – | – | – | – | –
CCCCCNC(=O)N1CCC(CN(Cc2ccc(Cl)cc2)Cc2ccc([N+](=O)[O-])s2)C1 (stereo unspecified) [SR9011] | – | > 50 | – | – | – | – | 20 | 1.3 | – | – | Dose-dependent effect | –
CCOC(=O)N1CCC(CN(Cc2ccc(Cl)cc2)Cc2ccc([N+](=O)[O-])s2)C1 (stereo unspecified) | – | – | – | – | – | – | 14 | 1.3 | – | – | Dose-dependent effect | –
COc1ccc(CN(Cc2cccnc2)Cc2ccc([N+](=O)[O-])s2)cc1 | 32 | 0.2 | 160 | – | – | – | – | – | – | – | – | –
Cc1cc(Cl)ccc1CN(Cc1ccc(Cl)cc1)Cc1ccc([N+](=O)[O-])s1 | 63 | 0.05 | 1260 | Active | inactive | Non-toxic | 21 | 0 | – | – | – | Dose-dependent effect
Cc1ccccc1CN(Cc1cccnc1)Cc1ccc([N+](=O)[O-])s1 | 32 | 0.2 | 160 | – | – | – | 37 | 0 | – | – | – | –
N#Cc1ccc(CN(Cc2cccnc2)Cc2cc(F)ccc2F)s1 | 6.3 | 0.63 | 10 | – | – | – | 27 | 0 | – | – | – | –
O=[N+]([O-])c1ccc(CN(Cc2cccnc2)Cc2cccc(C(F)(F)F)c2)s1 | 16 | 0.4 | 40 | – | – | – | – | – | – | – | – | –
